Legend:
[1] = system: PPARG; assay: PPARG; assay type: cell-based; settings: bladder cancer cell line, absence or presence of Rosiglitazone
[2] = system: KP230 cells; settings: 10 μM
[3] = system: PAX8; settings: ref PubChem; cited from earlier work
[4] = system: U2OS; assay: proliferation in U2OS Cell Painting images; assay type: cell-based
[5] = system: YAP1; assay: YAP1 immunofluorescence and Western blot in H9 hPSCs; assay type: cell-based, human; settings: H9 cells, 10 μM
[6] = system: Yap1; assay: Yap1 Western blot and immunofluorescence in KP230 cells; assay type: cell-based, mouse; settings: 10 μM daily
[7] = system: KP230 cells; assay: RNA sequencing and gene set enrichment analysis in KP230 cells; assay type: cell-based, mouse; settings: 10 μM
In short: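 KP230 cells (murine Kras/Trp53 tumour-derived) grown in DMEM with 10% FBS, 1% L-glutamine and 1% P/S at 37C, 5% CO2. Kept at ≤20 passages and about 50% confluence. Treated with 10 μM test compound or an equal volume of DMSO. Total RNA isolated by RNeasy Mini with on-column DNase digestion, then sequenced.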

[8] = system: TC32 human Ewing’s family sarcoma cells; assay: proliferation assay; assay type: cell-based; settings: 10 μM every 24 hours for 3 days
[9] = system: Yap1; assay: qRT-PCR of Yap1 and sarcoma target genes in KP230 cells; assay type: cell-based, mouse
[10] = system: YAP1 target genes (CTGF and CYR61); assay: qPCR of YAP1 and target genes in H9 hPSCs; assay type: cell-based, human; settings: 24 hrs
[11] = system: HCT-116 colon cancer cells; assay: proliferation assay; assay type: cell-based; settings: 10 μM every 24 hours for 3 days, YAP1-independent line
[12] = system: TEAD-YAP interaction; settings: HEK-TIYL cells; ref PubChem; cited from earlier work
[13] = system: KP230, TC32, STS-109, HT-1080, HCT-116 cells; assay: trypan blue staining for toxicity; assay type: cell-based; settings: 10 μM, any of the cell lines tested
[14] = system: STS-109 human UPS cells; assay: proliferation assay; assay type: cell-based; settings: 10 μM daily for 8 days
[15] = system: A375 cells; settings: 6 and 24 hours, ref Subramanian et al., 2017; cited from earlier work
[16] = system: HT-1080 fibrosarcoma cells; assay: proliferation assay; assay type: cell-based; settings: 10 μM every 24 hours for 3 days
[17] = system: KP230 cells; assay: proliferation assay; assay type: cell-based, mouse; settings: 10 μM every 24 hours for 3 days
[18] = system: YAP1; assay: YAP1-responsive TEAD luciferase reporter assay in HEK-293 cells; assay type: cell-based; settings: 10μM, 48h of YAP overexpression
[19] = system: HT29 cells; settings: six hours of treatment, ref Subramanian et al., 2017; cited from earlier work
[20] = system: p38 activity; assay: single-cell p38 activity reporter; assay type: cell-based; settings: RPE1 p38 reporter; for influence on p38 activity (two-sided t-test): 1 μM, 48 hours
In short: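 RPE1 cells stably carrying a p38 kinase translocation reporter, grown in DMEM/F12 with 10% FBS at 37C, 5% CO2. Plated at 1000 cells/well, then given test compound at 1 or 10 μM for 48 h, 4 wells per concentration. Single-cell activity taken as median cytoplasmic-ring (5-pixel) over nuclear reporter intensity, normalised to same-plate/column DMSO. Significance by t-test or KS test with Benjamini-Hochberg adjustment.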

[21] = system: HEK293, HepG2, A549 cells; settings: ref PubChem; cited from earlier work
[22] = system: mesenchymal lineage periosteal cells; assay: qPCR of Hippo components in murine periosteal cells; assay type: cell-based, mouse; settings: 5μM
In short: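 Periosteal cells from 4-day femoral fracture callus of 3 female 15-week CMV-Cre;R26R-rtTA;tetO-YAPS127A mice (C57Bl/6 background). Cultured in α-MEM with 15% FBS, 1% GlutaMAX and 1% P/S. Test compound given at 5 μM. 1 μM doxycycline for 48 h induced YAPS127A as positive control for YAP1 mRNA.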

[23] = molecular target: human CSNK1A1 (Homo sapiens, UniProt P48729); assay: CSNK1A1 enzymatic mobility shift assay; assay type: biochemical
Sequence of human CSNK1A1 (P48729 whole entry): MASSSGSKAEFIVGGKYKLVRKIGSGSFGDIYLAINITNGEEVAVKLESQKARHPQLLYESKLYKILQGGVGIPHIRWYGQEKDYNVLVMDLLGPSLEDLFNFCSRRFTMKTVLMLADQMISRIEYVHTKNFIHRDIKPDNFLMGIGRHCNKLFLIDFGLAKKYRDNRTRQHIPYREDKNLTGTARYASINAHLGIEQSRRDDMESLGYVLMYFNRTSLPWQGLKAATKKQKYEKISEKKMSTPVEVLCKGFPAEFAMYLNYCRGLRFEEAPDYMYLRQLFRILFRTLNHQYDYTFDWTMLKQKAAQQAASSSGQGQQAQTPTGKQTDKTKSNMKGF

[24] = system: native kinases; assay: full KINOMEscan panel; assay type: binding

With CC(C)(C)n1nc(-c2ccc(Cl)cc2)c2c(N)ncnc21 [PP2] the “effect in PPARG (FABP4) reporter assay” value [1] was “reporter activation”.
In the case of CO[C@@H]1CN(C)C(=O)c2ccc(NC(=O)c3ccc(-c4ccccc4)cc3)cc2OC[C@H](C)NC[C@@H]1C [BRD-K28862419, N-((3S,6S,7S)-7-methoxy-3,6,9-trimethyl-10-oxo-3,4,5,6,7,8,9,10-octahydro-2H-benzo[k][1]oxa[4,9]diazacyclododecin-13-yl)-[1,1′-biphenyl]-4-carboxamide], the KP230 cell viability [2] is listed as “modestly yet significantly reduced”, the PAX8 inhibition [3] is listed as “inhibits” and the “proliferation in U2OS Cell Painting images” value [4] is listed as −2.0 st dev.
For c1ccc(CNc2ncnc3ccccc23)cc1 [NB4A, N-Benzylquinazolin-4-amine], the YAP1 nuclear localization ([5]; 24 hours) was “increased”, the “YAP1 S127 phosphorylation” value ([5]; 24 hrs) was “reduced” and the “total YAP1 protein levels” value ([5]; 24 hrs) was “decreasing”. The Yap1 nuclear localization [6] was “significantly attenuated”, the Yap1 protein levels ([6]; after 72 hours) was “reduced” and the “epithelial-mesenchymal transition, angiogenesis and glycolysis pathways (GSEA)” value [7] was “down-regulated”. For the same molecule, the “interferon alpha and gamma response pathways (GSEA)” value [7] was “up-regulated”, the “proliferation of TC32 cells” value [8] was “inhibited” and the “transcription of Yap1, its sarcoma target genes (Foxm1, Ccl2, Hbegf, Birc5, Rela) and Amot” value [9] was “did not directly alter”. For the same molecule, the “YAP1 mRNA expression” value [10] was “did not affect”, the “expression of YAP1 target genes (CTGF and CYR61)” value ([10]; dose-dependent) was “increased” and the “proliferation of HCT-116 cells” value [11] was “did not affect”. For the same molecule, the “activity in assay detecting inhibitors of TEAD-YAP interaction” value [12] was “showed activity”, the “overt toxicity by trypan blue staining” value [13] was “did not exhibit overt toxicity” and the “proliferation of STS-109 cells” value [14] was “did not affect”. The “YAP1 mRNA z-score” value [15] was ~ −0.7, the “proliferation of HT-1080 cells” value [16] was “did not affect” and the “proliferation of KP230 cells” value [17] was “inhibited”. For the same molecule, the “effect in YAP1-responsive reporter assay” value [18] was “no effect”, the “TAZ mRNA z-score” value [19] was 2.04 and the “YAP1 mRNA z-score” value [19] was 3.16.
With CCc1cc(-c2n[nH]c(C)c2-c2ccc3c(c2)OCCO3)c(O)cc1O [CCT018159] the “effect in PPARG (FABP4) reporter assay” value [1] was “Inhibitors”.
In the case of COC1(C[S@@+]([O-])c2ccccc2)CCN(CCc2c[nH]c3ccc(F)cc23)CC1 [BRD-K52394958], the “influence on p38 activity (alternative statistical test)” value [20] is reported as “identified via an alternative statistical test”.
In the case of CO[C@@H]1CN(C)C(=O)c2cc(NC(=O)Nc3ccc(C(F)(F)F)cc3)ccc2OC[C@@H](C)NC[C@@H]1C [BRD-K34692511, 1-[(4R,7S,8S)-8-methoxy-4,7,10-trimethyl-11-oxo-2-oxa-5,10-diazabicyclo[10.4.0]hexadeca-1(12),13,15-trien-14-yl]-3-[4-(trifluoromethyl)phenyl]urea], the “inhibition of cell proliferation AC50” value [21] is listed as “none of these impacts”, the “mRNA levels of Hippo components including Yap1 and Cyr61” value ([22]; 1 and 4 hours) is listed as “not at 1 and 4 hours” and the “mRNA levels of Hippo components including Yap1 and Cyr61” value ([22]; 48 hours) is listed as “substantially upregulated”. The PAX8 inhibition [3] was “none of these impacts” and the “proliferation in U2OS Cell Painting images” value [4] was “none of these impacts”.
For CCCCCCCCCCCCCC(=O)O[C@@H]1[C@@H](C)[C@@]2(O)[C@@H](C=C(CO)C[C@]3(O)C(=O)C(C)=C[C@@H]23)[C@@H]2C(C)(C)[C@]12OC(C)=O [Phorbol 12-myristate 13-acetate], the “effect in PPARG (FABP4) reporter assay” value [1] was “Inhibitors”.
In the case of Fc1ccc(-c2nc3n(c2-c2ccncc2)CCS3)cc1 [SKF-86002, reference compound], the “inhibitory IC50 concentrations, CSNK1A1” value ([23]; at Km ATP) is reported as “nanomolar range”.
In the case of Nc1nc(Nc2ccccc2)nc2c1ncn2C1OC(CO)C(O)C1O (stereo not drawn) [BRD-A64933752], the “influence on p38 activity (two-sided t-test)” value [20] is reported as “potential inhibitors”.
In the case of Cc1ccc(-c2nn(C(C)(C)C)c3ncnc(N)c23)cc1 [PP1], the “effect in PPARG (FABP4) reporter assay” value [1] is reported as “reporter activation”.
With C[C@@H]1CN([C@@H](C)CO)C(=O)CCCn2nncc2CO[C@@H]1CN(C)C(=O)Nc1ccnc(N2CCOCC2)c1 [BRD-K65952656] the “binding to native kinases in full KINOMEscan panel” value [24] was “failed to bind any native kinases” and the IC50 ([23]; read-out: inhibition of CSNK1A1 IC50) was 12 µM.
For CCCCNc1cc(C(=O)O)cc(S(N)(=O)=O)c1Oc1ccccc1 [BRD-K38197229], the “influence on p38 activity (two-sided t-test)” value [20] was “potential inhibitors”.
